# High-throughput results: PubChem BioAssay, several laboratories
# CSN inh – inhibitors of CSN-mediated cullin deneddylation, primary screen, biochemical, fluorescence polarization, uHTS. AID 651999, 2013. Purified CSN, SCF-Nedd8-OG deneddylation. actives 0.38% (n = 360,000). inhibition, % at 12.5 µM;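 active = pattern-corrected inhibition above about 35%, with an unprinted fluorescence ratio check between 0.5 and 1.5, limit read from the data, passing the limit was not always enough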;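 note: 0% = enzyme with substrate and 100% = substrate without enzyme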
#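 Detection – fluorescence polarization · System – HEK293T-derived human Csn5 enzyme · Controls – substrate-only high control, full reaction low control · Timing – 90 min, room temperature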
# PREPL inh – PREPL enzyme inhibitors, primary screen, biochemical, fluorescence polarization; AID 2751, 2010; recombinant PREPL, fluorescence polarization activity-based probe; inhibition, % at 5.96 µM; actives 0.68% (n = 320,000);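 note: 0% = enzyme with DMSO and 100% = wells lacking enzyme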
# Neddyl block – inhibitors of cullin neddylation, primary screen, biochemical, TR-FRET, uHTS, NAE and Ubc12; inhibition, % at 25 µM; NEDD8-conjugating enzyme Ubc12 (Homo sapiens) + NEDD8-activating enzyme E1 regulatory …; actives 0.58% (n = 360,000); AID 651699, 2012; in the data active = inhibition above about 36%
# Target sequence (P61081 whole entry, looked up): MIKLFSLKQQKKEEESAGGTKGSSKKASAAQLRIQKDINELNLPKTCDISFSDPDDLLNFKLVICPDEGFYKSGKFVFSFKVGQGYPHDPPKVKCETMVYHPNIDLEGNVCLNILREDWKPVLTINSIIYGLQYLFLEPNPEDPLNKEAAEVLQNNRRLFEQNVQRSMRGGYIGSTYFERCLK
# Target sequence (Q13564 whole entry, looked up): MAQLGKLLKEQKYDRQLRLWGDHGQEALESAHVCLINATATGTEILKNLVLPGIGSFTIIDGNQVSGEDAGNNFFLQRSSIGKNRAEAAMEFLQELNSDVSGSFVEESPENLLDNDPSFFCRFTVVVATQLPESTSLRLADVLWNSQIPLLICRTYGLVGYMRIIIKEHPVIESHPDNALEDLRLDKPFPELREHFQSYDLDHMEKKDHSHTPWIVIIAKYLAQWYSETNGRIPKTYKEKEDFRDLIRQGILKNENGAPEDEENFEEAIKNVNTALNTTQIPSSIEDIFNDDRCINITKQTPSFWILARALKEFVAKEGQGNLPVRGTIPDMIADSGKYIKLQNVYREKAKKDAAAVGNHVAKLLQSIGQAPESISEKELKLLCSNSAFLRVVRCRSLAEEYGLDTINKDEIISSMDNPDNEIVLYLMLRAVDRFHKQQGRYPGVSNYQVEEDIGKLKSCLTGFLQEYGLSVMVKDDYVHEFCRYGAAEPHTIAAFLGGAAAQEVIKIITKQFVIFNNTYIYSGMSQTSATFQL
# Rpn11 block – Rpn11 (PSMD14) deubiquitinase inhibitors, primary screen, biochemical, fluorescence polarization, uHTS. human 26S proteasome, Ub4-pepOG fluorescence polarization; 20S core pre-blocked with epoxomicin. inhibition, % at 20 µM. actives 0.59% (n = 360,000). AID 588493, 2011;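 active = inhibition at 20 µM, scaled to each plate's controls, above about 33%, limit read from the data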
# TbMetRS inhib – T. brucei MetRS inhibitors, primary screen, biochemical, luminescence; purified T. brucei MetRS, ATP depletion, Kinase-Glo luminescence; inhibition, % at 11.9 µM; actives 0.4% (n = 360,000); AID 624268, 2012;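 active = inhibition above a per-plate cutoff of the control wells' mean inhibition plus 3 SD, cut at about 5.5% in these data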;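 note: 0% = DMSO wells median and 100% = median of wells with control inhibitor compound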
#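 assay system = parasite MetRS enzyme | timing = 15 min preincubation, 2 h reaction, all 25 °C | evaluation = percent inhibition relative to median high and low control wells | medium = HEPES buffer containing pyrophosphatase, BSA, spermine, DTT | compound = single dose, 11.9 µM final nominal, 0.9% final DMSO | detection = Kinase-Glo luminescence, ATP depletion format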
# HNF4A DNA FP – change in binding of human HNF4A to DNA, primary screen, biochemical, fluorescence polarization, FITC-DNA; Hepatocyte nuclear factor 4-alpha (Homo sapiens), P41235; 1 h; activity change, % at 10 µM; actives 0.3% (n = 360,000); AID 1224865, 2016; in the data active = activity change above about 30%, passing the limit was not always enough
# PREPL confirm – human PREPL enzyme inhibitors, confirmation, biochemical, fluorescence polarization | recombinant PREPL, fluorescence polarization activity probe | shares compounds with PREPL inh | actives 67% (n = 2,000) | inhibition, % at 5.96 µM;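 note: 0% = protein with DMSO and 100% = wells lacking protein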
# * = called active by the depositor; . = no result shown. Shown are actives, neighbours in structure and some others; about 2.4% of the full set was active somewhere. Cut-off read from the data, not from the text of the source, unless noted: active = inhibition above about 43%; inactive = the rest.
SMILES,CSN inh,PREPL inh,Neddyl block,Rpn11 block,TbMetRS inhib,HNF4A DNA FP,PREPL confirm
O=C(C[n+]1ccc(C(=O)N/N=C/c2ccc(Cl)cc2Cl)cc1)c1ccccc1,1,45*,-21,7,1,-1,24
COc1ccc(CCNC2CC(=O)N(CCc3ccccc3)C2=O)cc1 (centres undefined),0,-2,6,-2,-1,-4,.
O=C(C1=C[C@@H](c2ccc(C(F)(F)F)cc2)C[C@@H](OCCCCO)O1)N1CCN(Cc2ccccc2)CC1,11,66*,-15,3,0,6,56*
COc1ccccc1C(=O)N=Nc1c(O)[nH]c2ccc([N+](=O)[O-])cc12,0,.,1,5,0,-2,.
O=[N+]([O-])c1ccc(F)c(CN2CCN(c3ncc(Cc4ccccc4)cn3)CC2)c1,-5,.,-10,.,0,10,.
C(=Nc1ccc(Nc2ccccc2)cc1)c1ccc2ccccc2c1,-5,95*,22,11,-1,0,16
CN1CCc2c(C#N)c(N3CCCCC3)nc(NCc3ccccc3)c2C1,-1,39,.,-34,0,-5,.
COc1ccc(/C=N/Nc2cc(C)nc3ccc(OC)cc23)c(OC)c1,18,89*,.,21,0,17,81*
Cc1ccc(C(=O)Nc2ccc(Br)cc2)cc1S(=O)(=O)Nc1ccccn1,-4,43*,15,-7,0,2,37
COc1ccc(/C=C/c2nc3ccccc3n2Cc2ccccc2OC)cc1,-2,49*,.,2,0,2,47*
O=C(C=Cc1ccccc1)CC(c1ccccc1)N1CCOCC1 (centres undefined),28,.,12,2,0,-2,.
CCCCN(C)c1c(C)nc2ccc(C(=O)NCc3ccc4c(c3)OCO4)cn12,2,.,12,2,0,-2,.
CCCC1=NN2C(=N)/C(=C\c3cc(C)n(Cc4ccccc4)c3C)C(=O)N=C2S1,5,6,18,4,0,-1,.
CC1(C(=O)Nc2nccs2)CCN1C(=O)C1(c2ccccc2)CC1 (centres undefined),1,.,-11,1,0,0,.
COc1ccc2cc1Oc1ccc(cc1)CC1c3c(cc(OC)c4c3Oc3cc5c(cc3O4)CCNC5C2)CCN1C (centres undefined),4,51*,-12,5,0,100*,52*
CN1CCc2c(n(CC(O)CNCc3ccccc3)c3ccccc23)C1=O (centres undefined),2,31,28,-6,0,3,.
Nc1ccccc1N=Nc1ccccc1N,1,50*,-76,-7,0,-3,43*
Cc1c(CCOC(=O)c2cc([N+](=O)[O-])cc([N+](=O)[O-])c2)sc[n+]1CC(=O)c1ccccc1,4,56*,-45,2,0,0,50*
O=C(COC(=O)Cc1ccc(S(=O)(=O)N2CCOCC2)s1)Nc1ccc([N+](=O)[O-])cc1,-3,45*,-14,6,0,-2,38
O=C(N/N=C/c1ccc(Cl)cc1)Nc1ccccc1,2,-8,-3,3,-1,2,.
CC(C)[C@H](CN1CCC[C@H]1CN1C(N)=NC[C@@H]1Cc1ccccc1)N1C[C@@H](Cc2ccccc2)N(CCc2ccc(Cl)c(Cl)c2)C1=N,6,53*,-24,-72,0,6,53*
COc1ccc(NC(=O)CN2C(=O)NC(c3ccccc3)(c3ccccc3)C2=O)cc1OC,4,16,2,4,-1,2,.
Cc1ccc(C(=O)N/C(=C/c2ccco2)C(=O)N2CCCCC2)cc1,9,6,5,12,0,8,.
COc1ccc(NC(=S)N2CCN(c3ccc([N+](=O)[O-])cc3)CC2)cc1OC,-4,47*,-49,1,2,-1,49*
CCOc1cc(/C=N/NC(=O)c2nnn(-c3nonc3N)c2C)ccc1OCc1ccc(F)cc1,5,28,.,1,0,0,.
SMILES,CSN inh,PREPL inh,Neddyl block,Rpn11 block,TbMetRS inhib,HNF4A DNA FP,PREPL confirm
Cc1ccc(NC(=O)c2ccc3c(c2)N(CC(=O)N2CCCCC2)C(=O)C(C)(C)O3)cc1,-3,48*,11,-3,1,6,40
Cc1ccc(NC2=NC(c3ccc(O)cc3)n3c(nc(C)cc3=O)N2)cc1 (centres undefined),8,8,1,13,1,0,.
CCC(CN(C)C)Oc1cc(NCc2ccccc2)c2ncn(C(C)C)c2c1 (centres undefined),13,63*,-9,-11,0,-5,51*
Clc1ccc(-c2csc(=Nc3cccnc3)n2CCCn2ccnc2)cc1Cl,-13,56*,-18,-7,0,0,58*
COc1ccc(S(=O)(=O)N(C)C[C@H]2OCc3cnnn3CCCC(=O)N([C@@H](C)CO)C[C@H]2C)cc1,-5,.,-10,-5,0,4,.
CN1CCN(CCCNC(=O)c2ccc3c(c2)N(Cc2ccc(F)cc2)CCS3)CC1,1,44*,-12,3,1,2,36
CCN1/C(=C/c2cccc[n+]2C)Sc2ccc(OC)cc21,2,48*,-77,13,0,2,46*
CC(C)Nc1nnc(SCC(=O)Nc2ccc3c(c2)C(=O)c2ccccc2C3=O)s1,1,44*,-38,-6,0,-8,52*
Cn1nc(C(F)(F)F)c(-c2ccccc2)c1NC(=O)c1nccnc1C(=O)O,0,6,4,4,0,0,.
OC(CNCCc1ccc(Cl)cc1)COc1cc(Cl)ccc1Cl (centres undefined),6,-47,-15,4,0,3,.
O=C(C[C@H]1C/C=C\C[C@@H](Cc2ccc(F)cc2)C(=O)OC[C@H]2CCCN2C1=O)NCCO,-5,47*,-18,-7,0,1,48*
Cc1cc(C)cc(N(CCC#N)C(=O)COC(=O)CNC(=O)c2sc3ccccc3c2Cl)c1,2,43*,-149,-8,0,-4,40
O=C(NCC1CC1)c1cccc2c1C(=O)c1ccc(N3CCCC3)cc1S2(=O)=O,32,-6,-86,.,0,61,.
C[C@@H]1O[C@@H](Oc2c(-c3cc(O)c(O)c(O)c3)oc3cc(O)cc(O)c3c2=O)[C@H](O)[C@H](O)[C@H]1O,1,48*,-39,0,1,-1,20
